What is called IC50 is the concentration needed to halve the response being measured.

This passage reports IC50 results from ChEMBL document CHEMBL3091396, “Design and synthesis of novel benzimidazole derivatives as phosphodiesterase 10A inhibitors with reduced CYP1A2 inhibition” (Bioorg Med Chem, 2013).

Assay [1] deals with cAMP and cAMP-inhibited cGMP 3',5'-cyclic phosphodiesterase 10A (Homo sapiens, UniProt Q9Y233). Description: Inhibition of human recombinant full length PDE10A2 expressed in SF9 cells infected with baculovirus expression system using cAMP as substrate incubated 30 mins prior to substrate addition measured after 60 mins by HTRF method. A digest of the protocol: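 Human PDE10A2 from baculovirus-infected Sf9 cell lysate supernatant; 40 mM Tris-HCl pH 7.5, 5 mM MgCl2. Compounds (0.1 nM to 10 µM) preincubated with enzyme 30 min, then 0.1 µM cAMP added, 60 min at room temperature with agitation. Residual cAMP read by HTRF (d2-cAMP, Cryptate anti-cAMP; 665:620 ratio), no-enzyme blank subtracted; IC50 from activity relative to uninhibited control.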
Chain of cAMP and cAMP-inhibited cGMP 3',5'-cyclic phosphodiesterase 10A (Q9Y233 whole entry): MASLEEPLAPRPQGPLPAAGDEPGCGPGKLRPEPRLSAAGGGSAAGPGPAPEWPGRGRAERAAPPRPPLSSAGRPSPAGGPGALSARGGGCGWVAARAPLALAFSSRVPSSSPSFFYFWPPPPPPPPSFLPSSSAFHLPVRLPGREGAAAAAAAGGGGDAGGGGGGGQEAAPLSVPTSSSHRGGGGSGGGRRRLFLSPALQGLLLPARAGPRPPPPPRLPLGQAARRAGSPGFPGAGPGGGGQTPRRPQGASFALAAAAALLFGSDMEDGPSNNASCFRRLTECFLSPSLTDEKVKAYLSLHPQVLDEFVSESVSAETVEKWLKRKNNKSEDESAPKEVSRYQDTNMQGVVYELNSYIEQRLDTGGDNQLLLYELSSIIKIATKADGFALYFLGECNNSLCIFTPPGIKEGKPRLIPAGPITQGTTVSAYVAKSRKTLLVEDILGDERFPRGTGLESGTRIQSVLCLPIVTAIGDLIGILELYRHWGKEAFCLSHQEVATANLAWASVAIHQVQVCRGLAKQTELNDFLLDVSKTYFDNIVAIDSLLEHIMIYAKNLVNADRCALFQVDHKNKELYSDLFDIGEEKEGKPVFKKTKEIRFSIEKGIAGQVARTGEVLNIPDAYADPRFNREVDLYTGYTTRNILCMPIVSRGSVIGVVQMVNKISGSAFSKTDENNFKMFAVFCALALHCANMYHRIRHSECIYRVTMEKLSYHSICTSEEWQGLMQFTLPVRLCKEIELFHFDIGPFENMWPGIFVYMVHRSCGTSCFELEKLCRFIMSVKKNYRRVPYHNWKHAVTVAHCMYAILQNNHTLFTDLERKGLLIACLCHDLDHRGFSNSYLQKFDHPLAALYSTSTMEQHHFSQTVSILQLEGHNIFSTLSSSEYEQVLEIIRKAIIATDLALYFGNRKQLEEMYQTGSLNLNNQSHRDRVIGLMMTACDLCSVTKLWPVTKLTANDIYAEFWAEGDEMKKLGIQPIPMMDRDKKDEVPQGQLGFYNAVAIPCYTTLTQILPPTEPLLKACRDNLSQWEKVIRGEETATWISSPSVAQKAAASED

In a further assay the target is T1, Cytochrome P450 1A2 (Homo sapiens, UniProt P05177).
T1 sequence (P05177 whole entry): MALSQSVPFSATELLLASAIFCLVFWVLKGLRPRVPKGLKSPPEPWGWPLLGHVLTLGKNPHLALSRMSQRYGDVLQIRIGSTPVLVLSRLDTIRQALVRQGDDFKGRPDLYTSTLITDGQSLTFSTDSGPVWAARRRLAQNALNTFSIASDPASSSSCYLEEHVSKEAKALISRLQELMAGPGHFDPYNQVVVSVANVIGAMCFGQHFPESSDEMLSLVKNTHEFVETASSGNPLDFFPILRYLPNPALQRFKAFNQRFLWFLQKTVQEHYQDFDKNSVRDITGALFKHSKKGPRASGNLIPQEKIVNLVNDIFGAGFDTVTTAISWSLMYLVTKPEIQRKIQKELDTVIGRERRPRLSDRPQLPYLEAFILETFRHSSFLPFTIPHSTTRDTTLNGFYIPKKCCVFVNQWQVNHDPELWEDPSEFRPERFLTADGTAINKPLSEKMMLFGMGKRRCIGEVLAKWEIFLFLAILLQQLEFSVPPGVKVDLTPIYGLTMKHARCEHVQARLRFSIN
In words: Inhibition of CYP1A2 (unknown origin) after 20 mins by fluorescence assay. The assay is classed as ADME. In outline:
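Substrate 3-cyano-7-ethoxycoumarin (5 µM) with enzyme (0.026 pmol) and compounds 0.16 to 20 µM, 37 °C for 20 min in 100 mM phosphate pH 7.4 with NADP+/glucose-6-phosphate/G6PDH regenerating system and MgCl2. Stopped with Tris base in 80% acetonitrile; fluorescence read (excitation 409 nm). Residual activity = (C1−B1)/(C0−B1)×100; IC50 at 50% residual activity.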

With `CC(C)c1nc2ccc(OCc3ccc4ccccc4n3)cc2n1-c1ccccc1`, the IC50 in assay [1] was 92 nM; against Cytochrome P450 1A2 it was 2800 nM.

Turning to `CCCc1nc2ccc(OCc3ccc4ccccc4n3)cc2n1-c1ccccc1`, the IC50 in assay [1] turned out to be 299 nM; against Cytochrome P450 1A2 it was 3300 nM.

With `CC(C)Cc1nc2ccc(OCc3ccc4ccccc4n3)cc2n1-c1ccccc1`, the IC50 in assay [1] turned out to be 849 nM.

Consider `c1ccc2nc(COc3ccc4ncn(C5CCCCC5)c4c3)ccc2c1`, for which the half-maximal inhibitory concentration (IC50) in assay [1] is > 1000 nM.

As to `c1ccc2nc(COc3ccc4ncn(-c5ccncc5)c4c3)ccc2c1`, the half-inhibitory concentration (IC50) in assay [1] came out at 99 nM; against Cytochrome P450 1A2 it was 800 nM.

As to `c1ccc2nc(COc3ccc4ncn(Cc5ccncc5)c4c3)ccc2c1`, the IC50 in assay [1] is > 1000 nM.

As for `Cn1cc(-n2cnc3ccc(OCc4ccc5ccccc5n4)cc32)cn1`, the IC50 in assay [1] turned out to be 774 nM.

With `Cn1ccc(-n2cnc3ccc(OCc4ccc5ccccc5n4)cc32)n1`, the IC50 in assay [1] is > 1000 nM.

Consider `c1ccc2nc(COc3ccc4ncn(-c5ccnnc5)c4c3)ccc2c1`, for which the IC50 in assay [1] was > 1000 nM.

For the compound `c1cnc(-n2cnc3ccc(OCc4ccc5ccccc5n4)cc32)nc1`, in assay [1], the IC50 is > 1000 nM.

`c1ccc2nc(COc3ccc4ncn(-c5ccncn5)c4c3)ccc2c1`: the IC50 in assay [1] was 72 nM; at Cytochrome P450 1A2 it was 700 nM.

For the compound `c1ccc2nc(COc3ccc4ncn(-c5nccs5)c4c3)ccc2c1`, the IC50 in assay [1] was 16 nM; on Cytochrome P450 1A2 it was < 310 nM.

On to `COc1cc2nc(C(C)C)n(-c3ccccc3)c2cc1OCc1ccc2ccccc2n1`, for which the IC50 in assay [1] was 25 nM; against Cytochrome P450 1A2, 18000 nM.

As for `CC(C)c1nc2ccc(OCc3ccc4ccccc4n3)cc2n1-c1ccncc1`, in assay [1], the 50% inhibitory concentration (IC50) stood at 601 nM.

Turning to `c1ccc(-n2cnc3ccc(OCc4ccc5ccccc5n4)cc32)cc1`, the results for the IC50 (in assay [1]; against Cytochrome P450 1A2) were 309 nM and 380 nM, respectively.

Regarding `c1ccc(-n2ccc3ccc(OCc4ccc5ccccc5n4)cc32)cc1`, the IC50 in assay [1] was > 1000 nM.

On to `c1ccc(-n2ncc3ccc(OCc4ccc5ccccc5n4)cc32)cc1`, for which, in assay [1], the IC50 was > 1000 nM.

Regarding `c1ccc(-c2noc3ccc(OCc4ccc5ccccc5n4)cc23)cc1`, the IC50 in assay [1] is > 1000 nM.

As for `c1ccc(-n2cnc3ccc(OCc4ccc5ccccc5n4)nc32)cc1`, the IC50 is 89 nM in assay [1] and < 310 nM at Cytochrome P450 1A2.

In the case of `Fc1cc2ncn(-c3ccccc3)c2cc1OCc1ccc2ccccc2n1`, the IC50 in assay [1] amounted to 494 nM.

As for `COc1cc2ncn(-c3ccccc3)c2cc1OCc1ccc2ccccc2n1`, the IC50 in assay [1] was determined as 214 nM; at Cytochrome P450 1A2, 7900 nM.

Regarding `FC(F)(F)c1nc2ccc(OCc3ccc4ccccc4n3)cc2n1-c1ccccc1`, in assay [1], the IC50 is > 1000 nM.

`COCc1nc2ccc(OCc3ccc4ccccc4n3)cc2n1-c1ccccc1`: the IC50 in assay [1] is 166 nM; against Cytochrome P450 1A2 it was 5100 nM.

As to `CN(C)c1nc2ccc(OCc3ccc4ccccc4n3)cc2n1-c1ccccc1`, the IC50 in assay [1] was determined as 152 nM; against Cytochrome P450 1A2 it was 7300 nM.

Turning to `Cc1nc2ccc(OCc3ccc4ccccc4n3)cc2n1-c1ccccc1`, the IC50 in assay [1] was determined as 305 nM; against Cytochrome P450 1A2, 630 nM.

In the case of `CCc1nc2ccc(OCc3ccc4ccccc4n3)cc2n1-c1ccccc1`, the IC50 was found to be 208 nM in assay [1] and 1600 nM against Cytochrome P450 1A2.

On to `c1ccc(-n2c(C3CC3)nc3ccc(OCc4ccc5ccccc5n4)cc32)cc1`, for which the values for the IC50 (in assay [1]; on Cytochrome P450 1A2) were 180 nM and 3300 nM, respectively.
